Measurements reported in paper PMC9909794 (ACS Omega, 2023).

How the values were obtained:
integrin αvβ5 = settings: cited from earlier work
integrin αvβ3 = settings: cited from earlier work
[1] = system: human dermal fibroblasts (HDFs); test: Cell adhesion assay on peptide-BSA-coated plates, HDFs; assay type: cell-based; settings: peptides conjugated at 0.125 μM and 1 μM; 5 × 10^3 cells/well; 1 h
Method in brief: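 HDFs grown in DMEM with 10% FBS and penicillin/streptomycin, detached with 0.05% trypsin–EDTA, and suspended in 0.1% BSA/DMEM. Plates coated with Mal-BSA (10 μg/mL in water; 30 min, 37 °C), then Cys-PPP-spacer amide peptides in 100 mM HEPES pH 7 for 2 h. After 1 h adhesion, cells fixed and stained with crystal violet. Counts averaged over nine 0.77 mm2 fields; mean ± SE, three independent experiments.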

c(RGDf(NMe)V) [cilengitide]
Affinity for integrin αvβ5 relative to linear RGD peptides (integrin αvβ5): much higher affinity
Affinity for integrin αvβ3 relative to linear RGD peptides (integrin αvβ3): much higher affinity

CPPP-RGDNYI
Effect of the X3 amino acid on cell adhesion activity, HDFs [1]: negligible

CPPP-RGDNYP
Effect of the X3 amino acid on cell adhesion activity, HDFs [1]: negligible
